The source made the active and inactive calls. The rule behind the calls is not given here.
Experiments:
[1] = Inhibition of 8CPT-cAMP-induced cortisol secretion in bovine AZF cells at 10 uM after 24 hrs by EIA; assay type: functional; details: Bos taurus
Summary of the method: (§1)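 Bovine adrenal zona fasciculata cells from 2–3-yr steers were plated on fibronectin-coated dishes in DMEM/F12 with 10% FBS and antioxidants for 24 h. They were then switched to serum-free DMEM/F12 with BSA, ascorbate, tocopherol, insulin and transferrin, and treated with 250 µM 8CPT-cAMP ± curcumin (1–20 µM). Medium cortisol was measured by EIA in duplicate from duplicate samples, as mean ± SEM.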

AZF [2] = experiment: Inhibition of Cav3.2 channel in bovine AZF cells at 10 uM by cell patch clamp assay; assay type: cell-based; details: Bos taurus
Summary of the method: (§2)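 Whole-cell T-type Ca2+ currents were recorded from bovine AZF cells 2–12 h after plating (10–15 pF, <15 µm). The pipette held CsCl/BAPTA/MgATP at pH 7.2, and the bath held TEA-Cl with 20 mM Ca2+ at pH 7.4. Current was recorded in standard saline, then the cell was superfused with 5, 10 or 20 µM curcumin, and % inhibition of current amplitude was measured (n = 4–6).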

AZF [3] = experiment: Inhibition of Cav3.2 channel in bovine AZF cells at 20 uM by cell patch clamp assay; assay type: cell-based; details: Bos taurus; summary of the method: as §2
[4] = Inhibition of ACTH-induced StAR mRNA expression in bovine AZF cells at 10 uM after 24 hrs using [alpha32P]dCTP labeled probes by Northern blot analysis; assay type: functional; details: Bos taurus
Summary of the method: (§3)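 Steer AZF cells ((5–8) × 10^6 per dish, fibronectin-coated) were plated 24 h with serum, then held in serum-free supplemented DMEM/F12. They were preincubated 10 min with curcumin (10 µM), then given 2 nM ACTH for 24 h. Total RNA (10 µg/lane) was run on a denaturing gel and Northern blotted with bovine CYP11a1 or StAR probes. Bands were quantified by phosphorimaging as % control, with 18S rRNA as loading reference and ≥2 experiments.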

[5] = Inhibition of ACTH-stimulated cortisol secretion in bovine AZF cells after 3 hrs by EIA; assay type: functional, Bos taurus
[6] = Inhibition of ACTH-induced CYP11a1 mRNA expression in bovine AZF cells at 10 uM after 24 hrs using [alpha32P]dCTP labeled probes by Northern blot analysis; assay type: functional; details: Bos taurus; summary of the method: as §3
[7] = Inhibition of Ang2-stimulated cortisol secretion in bovine AZF cells at 20 uM after 2 hrs by EIA; details: Bos taurus
[8] = Inhibition of ACTH-stimulated cortisol secretion in bovine AZF cells at 10 uM after 0.5 hrs by EIA; assay type: functional; details: Bos taurus
Summary of the method: (§4)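 AZF cells were taken from steer adrenals and plated 24 h on fibronectin in serum-containing DMEM/F12 with antioxidants, then moved to serum-free supplemented DMEM/F12. They were exposed to ACTH(1–24) ± curcumin (1–20 µM) for 0.5, 2 or 24 h. Collected media were assayed for cortisol by EIA, in duplicate from duplicate samples, as mean ± SEM.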

[9] = Inhibition of ACTH-stimulated cortisol secretion in bovine AZF cells at 10 uM after 2 hrs by EIA; assay type: functional; details: Bos taurus; summary of the method: as §4
[10] = Inhibition of ACTH-stimulated cortisol secretion in bovine AZF cells at 10 uM after 2 4 hrs by EIA; assay type: functional; details: Bos taurus; summary of the method: as §4
AZF [11] = experiment: Inhibition of 8CPT-cAMP-induced cortisol secretion in bovine AZF cells at 1 to 20 uM after 1 hr by EIA; assay type: functional, cell-based; details: Bos taurus; summary of the method: as §1
AZF [12] = experiment: Inhibition of ACTH-stimulated cortisol secretion in bovine AZF cells at 1 to 20 uM after 0.5 hrs by EIA; assay type: functional, cell-based; details: Bos taurus; summary of the method: as §4
AZF [13] = experiment: Inhibition of Cav3.2 channel in bovine AZF cells at 5 uM by cell patch clamp assay; assay type: cell-based; details: Bos taurus; summary of the method: as §2
[14] = Inhibition of ACTH-stimulated cortisol secretion in bovine AZF cells after 24 hrs by EIA; assay type: functional, Bos taurus
[15] = Inhibition of 8CPT-cAMP-induced cortisol secretion in bovine AZF cells at 10 uM after 1 hr by EIA; assay type: functional; details: Bos taurus; summary of the method: as §1
[16] = Induction of cortisol secretion in bovine AZF cells at 20 uM after 0.5 to 24 hrs by EIA relative to control; assay type: functional, Bos taurus
Summary of the method: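 AZF cells from adrenal glands of 2–3 yr steers were plated 24 h on fibronectin in DMEM/F12 with 10% FBS, tocopherol, selenite and ascorbate. Medium was then switched to serum-free DMEM/F12 with BSA, ascorbate, tocopherol, insulin and transferrin, with or without compound, at 37 °C. Media were collected at 0.5, 2 and 24 h, and cortisol was measured by EIA (duplicates of duplicate samples, mean ± SEM).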

[17] = molecular target: T1, Potassium channel subfamily K member 2 (Bos taurus, UniProt Q8HY88); experiment: Inhibition of TREK-1 K(+) channel in bovine AZF cells; assay type: cell-based
T1 sequence (Q8HY88 whole entry): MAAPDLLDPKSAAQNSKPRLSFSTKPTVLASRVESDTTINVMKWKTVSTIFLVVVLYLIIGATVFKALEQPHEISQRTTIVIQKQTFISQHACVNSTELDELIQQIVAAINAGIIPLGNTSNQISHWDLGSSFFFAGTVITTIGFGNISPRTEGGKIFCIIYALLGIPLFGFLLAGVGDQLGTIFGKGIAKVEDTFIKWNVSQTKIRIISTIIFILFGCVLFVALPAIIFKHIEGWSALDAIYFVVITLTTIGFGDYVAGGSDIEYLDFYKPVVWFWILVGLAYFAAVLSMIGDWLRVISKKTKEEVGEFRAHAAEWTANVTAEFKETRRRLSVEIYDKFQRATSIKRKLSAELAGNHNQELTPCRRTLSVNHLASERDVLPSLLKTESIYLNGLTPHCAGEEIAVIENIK

COc1cc(/C=C/C(=O)CC(=O)/C=C/c2ccc(O)c(OC)c2)ccc1O [CURCUMIN]
inhibition at 10 µM [1]: 96.8%
inhibition (AZF [2]): 41%
inhibition (AZF [3]): 53.3%
inhibition at 10 µM [4]: 99%
inhibition (INH) [5]: 89%
inhibition at 10 µM [6]: 59%
inhibition at 20 µM [7]: 94.5%
inhibition at 10 µM [8]: 81.1%
inhibition at 10 µM [9]: 92.4%
inhibition at 10 µM [10]: 91%
inhibition (AZF [11]): Active
inhibition (AZF [12]): Active
inhibition (AZF [13]): 31.9%
inhibition (INH) [14]: 92%
inhibition at 10 µM [15]: 92.9%
fold change (FC) [16]: 2
IC50 [17]: 930 nM

— ChEMBL document CHEMBL1154211, “Curcumin inhibits ACTH- and angiotensin II-stimulated cortisol secretion and Ca(v)3.2 current” (J Nat Prod, 2009)
